Results as given in ChEMBL document CHEMBL1955787, “Design and synthesis of novel magnolol derivatives as potential antimicrobial and antiproliferative compounds” (Eur J Med Chem, 2012).
≈ marks a conversion by molar mass, not a printed value. Calls of active or inactive are those of the source. The calls are words filed in the database; no cut-off is given here.

Key:
[1] = system: Aspergillus fumigatus; assay: Antifungal activity against Aspergillus fumigatus LSI-II; assay type: functional
[2] = system: Staphylococcus aureus; assay: Antibacterial activity against Staphylococcus aureus ATCC 29213 treated for 24 hrs followed by compound treated at 2 to 16 times MIC measured after 24 hrs by micro dilution method; assay type: functional; details: ATCC 29213, 24 h
[3] = system: Enterococcus; assay: Antibacterial activity against vancomycin-resistant Enterococcus after 24 hrs by micro dilution method; assay type: functional
Summary of the method: (§1)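 Broth microdilution in Mueller Hinton broth, two-fold serial dilutions, final 0.25 to 256 µg mL-1. Inoculum from 24 h culture in saline, set to 0.5 McFarland, diluted to a final 5 × 10^6 CFU mL-1. Plates held at 37 °C for 24 h and read by eye. MIC is the lowest concentration with no turbidity.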

[4] = system: Enterococcus; assay: Antibacterial activity against vancomycin-resistant Enterococcus treated for 24 hrs followed by compound treated at 2 to 16 times MIC measured after 24 hrs by micro dilution method; assay type: functional
Summary of the method: (§2)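 MBC taken from the same 24 h microdilution plates (Mueller Hinton broth, final inoculum 5 × 10^6 CFU mL-1, 37 °C). […] Spots were incubated 24 h and colonies counted. MBC is the lowest concentration giving a 3 log drop from the starting inoculum.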

[5] = system: Staphylococcus aureus; assay: Antibacterial activity against methicillin-resistant Staphylococcus aureus 15187 treated for 24 hrs followed by compound treated at 2 to 16 times MIC measured after 24 hrs by micro dilution method; assay type: functional; details: Staphylococcus aureus, 15187, 24 h; summary of the method: as §2
[6] = system: Staphylococcus aureus; assay: Antibacterial activity against Staphylococcus aureus ATCC 29213 after 24 hrs by micro dilution method; assay type: functional; details: ATCC 29213, 24 h
Summary of the method: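 Broth microdilution in Mueller Hinton broth. Inoculum from a 24 h culture in saline, set to 0.5 McFarland and diluted to a final 5 × 10^6 CFU mL-1. Two-fold serial dilutions, final 0.25–256 µg mL-1. Incubated 37 °C for 24 h and read visually. MIC is the lowest concentration with no turbidity.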

[7] = system: HL-60; assay: Antiproliferative activity against human HL60 cells after 48 hrs by sulforhodamine B assay; assay type: functional, cell-based; details: HL-60, 48 h
Summary of the method: (§3)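 Sulforhodamine B assay following NCI guidelines. Log-phase cells seeded at 10^4 cells/well and allowed to attach for 24 h at 37 °C, 5% CO2. Exposed 48 h to 1:10 serial dilutions, four replicate wells per condition. Fixed with 50% cold TCA for 1 h at 4 °C, stained, dye dissolved in tris buffer, OD read at 540 nm. Blank-subtracted growth expressed relative to untreated (100%) and reported as IC50.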

[8] = system: MOLT-4; assay: Antiproliferative activity against human MOLT4 cells after 48 hrs by sulforhodamine B assay; assay type: functional, cell-based; details: MOLT-4, 48 h; summary of the method: as §3
[9] = system: PC-3; assay: Antiproliferative activity against human PC3 cells after 48 hrs by sulforhodamine B assay; assay type: functional, cell-based; details: PC-3, 48 h; summary of the method: as §3
[10] = system: Candida albicans; assay: Antifungal activity against Candida albicans ATCC 90028; assay type: functional
[11] = system: Staphylococcus aureus; assay: Antibacterial activity against methicillin-resistant Staphylococcus aureus 15187 after 24 hrs by micro dilution method; assay type: functional; details: Staphylococcus aureus, 15187, 24 h; summary of the method: as §1
[12] = system: HL-60; assay: Cell cycle arrest in human HL60 cells assessed as accumulation at sub-G1 phase at 10 uM after 6 hrs using propidium iodide staining by flow cytometry; assay type: functional
Summary of the method: (§4)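 Time-course sub-G1 analysis of HL-60 cells exposed to 10 µM and sampled at 0, 6, 9, 18 and 24 h. Ethanol fixation, RNase A and propidium iodide staining as for the dose series, then flow cytometric DNA content at 488 nm excitation.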

[13] = system: HL-60; assay: Cell cycle arrest in human HL60 cells assessed as accumulation at sub-G1 phase at 10 uM after 9 hrs using propidium iodide staining by flow cytometry; assay type: functional; summary of the method: as §4
[14] = system: HL-60; assay: Cell cycle arrest in human HL60 cells assessed as accumulation at sub-G1 phase at 10 uM after 3 hrs using propidium iodide staining by flow cytometry; assay type: functional
[15] = system: HL-60; assay: Cell cycle arrest in human HL60 cells assessed as accumulation at sub-G1 phase after 24 hrs using propidium iodide staining by flow cytometry; assay type: functional, cell-based
Summary of the method: (§5)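 Cell-cycle (sub-G1) profiling of HL-60 cells at 1 × 10^6 per well, treated 24 h at 1, 10, 30 or 100 µM. Washed in ice-cold PBS, fixed in 70% ethanol at -20 °C for 30 min. Treated with RNase A (0.1 mg/mL) at 37 °C for 30 min, then propidium iodide (50 µg/mL) for 30 min on ice in the dark. Read with doublet discrimination and 488 nm excitation.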

[16] = system: HL-60; assay: Cell cycle arrest in human HL60 cells assessed as accumulation at sub-G1 phase at 10 uM after 24 hrs using propidium iodide staining by flow cytometry; assay type: functional; summary of the method: as §4
[17] = system: HL-60; assay: Cell cycle arrest in human HL60 cells assessed as accumulation at sub-G1 phase at 100 uM after 24 hrs using propidium iodide staining by flow cytometry; assay type: functional; summary of the method: as §5
[18] = system: HL-60; assay: Cell cycle arrest in human HL60 cells assessed as accumulation at sub-G1 phase at 10 uM after 18 hrs using propidium iodide staining by flow cytometry; assay type: functional; summary of the method: as §4
[19] = system: HL-60; assay: Cell cycle arrest in human HL60 cells assessed as accumulation at sub-G1 phase at 1 uM after 24 hrs using propidium iodide staining by flow cytometry; assay type: functional; summary of the method: as §5
[20] = system: HL-60; assay: Induction of apoptosis in human HL60 cells assessed as DNA discrete ladder pattern formation at 5 to 30 uM after 24 hrs using ethidium bromide staining by agarose gel electrophoresis analysis; assay type: functional, cell-based
[21] = system: HL-60; assay: Cell cycle arrest in human HL60 cells assessed as accumulation at sub-G1 phase at 30 uM after 24 hrs using propidium iodide staining by flow cytometry; assay type: functional; summary of the method: as §5

| SMILES | MIC [1] | MBC [2] [µg/mL] | MIC [3] [µg/mL] | MBC [4] [µg/mL] | MBC [5] [µg/mL] | MIC [6] [µg/mL] | IC50 [7] [µM] | IC50 [8] [µM] | IC50 [9] [µM] | MIC [10] | MIC [11] [µg/mL] | also measured |
| --- | --- | --- | --- | --- | --- | --- | --- | --- | --- | --- | --- | --- |
| CCCCc1ccc(O)c(-c2cc(CCCC)cc(I)c2O)c1 | inactive | > 256 | > 256 | > 256 | > 256 | > 256 | 50 | 66 | 60 | inactive | > 256 |  |
| CCCc1cc(Br)c(O)c(-c2cc(CCC)cc(Br)c2O)c1 | inactive | 4 (≈ 9.34 µM) | 4 (≈ 9.34 µM) | 8 (≈ 18.7 µM) | 4 (≈ 9.34 µM) | 4 (≈ 9.34 µM) | 30 | 55 | 95 | inactive | 4 (≈ 9.34 µM) |  |
| CCCCc1cc(I)c(O)c(-c2cc(CCCC)cc(I)c2O)c1 | inactive | 4 (≈ 7.27 µM) | 4 (≈ 7.27 µM) | 8 (≈ 14.5 µM) | 4 (≈ 7.27 µM) | 4 (≈ 7.27 µM) | 2 | 10 | 2 | inactive | 4 (≈ 7.27 µM) | Activity [12]: 21%; Activity [13]: 33%; Activity [14]: 14%; Activity [15]: Dose-dependent effect; Activity [16]: 52%; Activity [17]: 78%; Activity [18]: 44%; Activity [19]: 12%; Activity [20]: Active; Activity [21]: 67% |
| CC[C@H]1OC(=O)[C@H](C)[C@@H](O[C@H]2C[C@@](C)(OC)[C@@H](O)[C@H](C)O2)[C@H](C)[C@@H](O[C@@H]2O[C@H](C)C[C@H](N(C)C)[C@H]2O)[C@](C)(O)C[C@@H](C)C(=O)[C@H](C)[C@@H](O)[C@]1(C)O [ERYTHROMYCIN] |  | 1 (≈ 1.36 µM) | 64 (≈ 87.2 µM) | 64 (≈ 87.2 µM) | 64 (≈ 87.2 µM) | 0.5 (≈ 0.681 µM) |  |  |  |  | 64 (≈ 87.2 µM) |  |
| O=c1[nH]cc(F)c(=O)[nH]1 [FLUOROURACIL] |  |  |  |  |  |  | 266 | 3.2 | 2.1 |  |  |  |
| C=CCc1cc(OC)c(O)c(-c2cc(CC=C)cc(OC)c2O)c1 | 32 µg/mL (≈ 98 µM) | > 256 | > 256 | > 256 | > 256 | > 256 | > 100 | > 100 | > 100 | 64 µg/mL (≈ 196 µM) | > 256 |  |
| C=CCc1ccc(O)c(-c2cc(CC=C)ccc2O)c1 [MAGNOLOL] |  | 32 (≈ 120 µM) | 32 (≈ 120 µM) | 32 (≈ 120 µM) | 32 (≈ 120 µM) | 16 (≈ 60.1 µM) | 48 | 58 | 62 |  | 32 (≈ 120 µM) |  |
| CCCc1ccc(O)c(-c2cc(CCC)cc(Br)c2O)c1 | inactive | 8 (≈ 22.9 µM) | 16 (≈ 45.8 µM) | 32 (≈ 91.6 µM) | 16 (≈ 45.8 µM) | 8 (≈ 22.9 µM) | > 100 | > 100 | > 100 | inactive | 16 (≈ 45.8 µM) |  |
| CCCCc1cc(Br)c(O)c(-c2cc(CCCC)cc(Br)c2O)c1 | inactive | 8 (≈ 17.5 µM) | 8 (≈ 17.5 µM) | 16 (≈ 35.1 µM) | 8 (≈ 17.5 µM) | 8 (≈ 17.5 µM) | > 100 | > 100 | > 100 | inactive | 8 (≈ 17.5 µM) |  |
